Assay results: PMC4912403 (Nature chemical biology, 2016)
Entries after “also recorded” stand apart in the source; their conditions may differ.

Key:
7 dpf zebrafish larvae = experiment: zebrafish strobe light response; assay type: in vivo, Danio rerio; details: for switch of strobe light response from freezing to escape behavior (in words): dose curves, freezing index, 7 dpf larvae, 1 hr incubation
Summary of the method: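 7 dpf larvae (EkkWill; TuAB sigmar1 frameshift mutants vs WT siblings) raised in 10 mM HEPES-E3 at 28 °C, 10 per well. Compound added at 1:100 from stock, 1 hr at 28 °C in ambient light; genetic tests included 10 μM scopolamine. Infrared video across alternating 1-min dark/strobe periods. Freezing index = third-quartile motion, strobe minus dark. 12 wells/dose; switching concentration taken from the dose-curve zero intercept.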

sigma-1 receptor = sigma-1 receptor (Cavia porcellus, UniProt Q60492); experiment: sigma-1 radioligand competition binding assay; parameters: species or system rodent
sigma-1 receptor, sequence (Q60492 whole entry): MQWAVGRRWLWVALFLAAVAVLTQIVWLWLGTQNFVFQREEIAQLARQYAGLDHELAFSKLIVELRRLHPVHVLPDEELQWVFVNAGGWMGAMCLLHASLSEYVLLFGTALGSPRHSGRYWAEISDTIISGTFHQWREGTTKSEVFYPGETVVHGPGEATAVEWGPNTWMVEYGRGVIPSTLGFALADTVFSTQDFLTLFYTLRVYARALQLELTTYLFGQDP

Cc1cccc(NC(=O)CCN2CCNCC2)c1 [Compound 27, 3-(piperazin-1-yl)-N-(m-tolyl)propanamide]
switch of strobe light response from freezing to escape behavior (in words) (7 dpf zebrafish larvae): no effect; also recorded: ineffective at modulating behavior | sigma-1 binding (in words) (sigma-1 receptor): lost its binding potency at sigma-1

CC(N)Cc1ccccc1 (centres unmarked) [amphetamine]
switch of strobe light response from freezing to escape behavior (in words) (7 dpf zebrafish larvae): did not cause strobe-induced

COC(=O)[C@H]1[C@@H](OC(=O)c2ccccc2)C[C@@H]2CC[C@H]1N2C [cocaine]
switch of strobe light response from freezing to escape behavior (in words) (7 dpf zebrafish larvae): did not cause strobe-induced

COC(=O)C(c1ccccc1)C1CCCCN1 (centres unmarked) [methylphenidate]
switch of strobe light response from freezing to escape behavior (in words) (7 dpf zebrafish larvae): did not cause strobe-induced

COc1ccccc1N1CCN(CC(O)COc2cccc3ccccc23)CC1 (centres unmarked) [naftopidil]
switch from freezing to escape at 5 μM (7 dpf zebrafish larvae; 5 μM): just barely switched the zebrafish response from freezing to escape | immobilization of larvae at 10 μM (7 dpf zebrafish larvae; 10 μM, presumably due to toxicity): completely immobilized the larvae

CN1CCC[C@H]1c1cccnc1 [nicotine]
switch of strobe light response from freezing to escape behavior (in words) (7 dpf zebrafish larvae): did not cause strobe-induced
